Assays:
[1] = Selectivity index, ratio of CC50 for human MT4 cells to EC50 for HIV 1 NL4-3; format: toxicity, cell-based; conditions: read-out: Ratio CC50/EC50
Outline: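 CC50 from mock-infected MT-4 cells and EC50 against HIV-1 NL4-3 in infected MT-4 cells, both by day-5 MTT viability read-out; index computed as CC50/EC50(NL4-3); means of at least two experiments.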

[2] = test system: Human immunodeficiency virus 1; test: Ratio of ID50 for HIV 1 reverse transcriptase Y188L mutant to ID50 for wild type HIV 1 NL4-3 reverse transcriptase
Outline: (§1)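 Recombinant HIV-1 RT (wild type or K103N, L100I, Y181I or Y188L), purified to >95%, at 2-4 nM. RNA-dependent DNA polymerase assay with 0.5 μg poly(rA)/oligo(dT) 10:1 (0.3 μM 3'-OH ends) and 10 μM [3H]dTTP in 8% final DMSO. Initial velocities were taken from aliquots sampled every 2 min. […] The ratio is mutant ID50 over wild-type ID50. Means of at least three experiments.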

[3] = test system: Human immunodeficiency virus 1; test: Ratio of ID50 for HIV 1 reverse transcriptase Y181I mutant to ID50 for wild type HIV 1 NL4-3 reverse transcriptase; outline: as §1
[4] = test system: Human immunodeficiency virus 1; test: Ratio of ID50 for HIV 1 reverse transcriptase L100I mutant to ID50 for wild type HIV 1 NL4-3 reverse transcriptase; outline: as §1
[5] = test system: Human immunodeficiency virus 1; test: Ratio of ID50 for HIV 1 reverse transcriptase K103N mutant to ID50 for wild type HIV 1 NL4-3 reverse transcriptase; outline: as §1
[6] = test system: Human immunodeficiency virus 1; test: Antiviral activity against wild type HIV 1 NL4-3 infected in human MT4 cells assessed as inhibition of virus-induced cytopathic effect after 5 days by MTT assay; format: functional, organism-based; conditions: Human immunodeficiency virus 1, NL4-3, MT4, 120 h
[7] = test system: Human immunodeficiency virus 1; test: Resistance ratio of EC50 for multidrug-resistant HIV 1 IRLL98 harboring reverse transcriptase K101Q/Y181C/G190a mutant to EC50 for wild type HIV 1 NL4-3 infected in human MT4 cells; format: functional
Outline: (§2)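 Fold change is the EC50 against the mutant strain (K103N, Y181C, Y188L or IRLL98) divided by the EC50 against wild-type NL4-3. Both EC50s come from MT-4 cells infected in the presence of a range of drug concentrations, with MTT viability read at day 5. Values are means of at least two experiments.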

[8] = test system: Human immunodeficiency virus 1; test: Antiviral activity against multidrug-resistant HIV 1 IRLL98 harboring reverse transcriptase K101Q/Y181C/G190a mutant infected in human MT4 cells assessed as virus-induced cytopathic effect after 5 days by MTT assay; format: functional, organism-based; conditions: Human immunodeficiency virus 1, IRLL98, MT4, 120 h
Outline: (§3)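 MT-4 cells (NIH AIDS Reagent Program) infected with the mutant HIV-1 strain in the presence of a range of drug concentrations. Mutant strains were from the MRC Centralised Facility for AIDS Reagents; IRLL98 carries K101Q, Y181C and G190A. Viable cells were counted by MTT colorimetry at day 5 post-infection. […] Values are means of at least two experiments.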

[9] = Cytotoxicity against human MT4 cells assessed as cell viability by MTT assay; format: cell-based
[10] = test system: Human immunodeficiency virus 1; test: Antiviral activity against HIV 1 harboring reverse transcriptase K103N mutant infected in human MT4 cells assessed as inhibition of virus-induced cytopathic effect after 5 days by MTT assay; format: functional, organism-based; conditions: Human immunodeficiency virus 1, MT4, 120 h
[11] = test system: Human immunodeficiency virus 1; test: Antiviral activity against HIV 1 harboring reverse transcriptase Y181C mutant infected in human MT4 cells assessed as inhibition of virus-induced cytopathic effect after 5 days by MTT assay; format: functional, organism-based; conditions: Human immunodeficiency virus 1, MT4, 120 h; outline: as §3
[12] = test system: Human immunodeficiency virus 1; test: Antiviral activity against HIV 1 harboring reverse transcriptase Y188L mutant infected in human MT4 cells assessed as inhibition of virus-induced cytopathic effect after 5 days by MTT assay; format: functional, organism-based; conditions: Human immunodeficiency virus 1, MT4, 120 h
[13] = test system: Human immunodeficiency virus 1; test: Resistance ratio of EC50 for HIV 1 harboring reverse transcriptase K103N mutant infected in human MT4 cells to EC50 for wild type HIV 1 NL4-3 infected in human MT4 cells; format: functional; outline: as §2
[14] = test system: Human immunodeficiency virus 1; test: Resistance ratio of EC50 for HIV 1 harboring reverse transcriptase Y181C mutant infected in human MT4 cells to EC50 for wild type HIV 1 NL4-3 infected in human MT4 cells; format: functional; outline: as §2
[15] = test system: Human immunodeficiency virus 1; test: Resistance ratio of EC50 for HIV 1 harboring reverse transcriptase Y188L mutant infected in human MT4 cells to EC50 for wild type HIV 1 NL4-3 infected in human MT4 cells; format: functional; outline: as §2
[16] = test system: Human immunodeficiency virus type 1 reverse transcriptase (Human immunodeficiency virus 1), Q72547 [L100I]
[17] = test system: Human immunodeficiency virus type 1 reverse transcriptase (Human immunodeficiency virus 1), Q72547 [K103N]
[18] = test system: Human immunodeficiency virus type 1 reverse transcriptase (Human immunodeficiency virus 1), Q72547 [Y181I]
[19] = molecular target: Human immunodeficiency virus type 1 reverse transcriptase (Human immunodeficiency virus 1) (UniProt Q72547)
[20] = test system: Human immunodeficiency virus type 1 reverse transcriptase (Human immunodeficiency virus 1), Q72547 [K103N]; test: Ratio of MC1220 ID50 to compound ID50 for HIV 1 reverse transcriptase K103N mutant
[21] = test system: Human immunodeficiency virus 1; test: Ratio of efavirenz EC50 to compound EC50 for wild type HIV 1 NL4-3 infected in human MT4 cells; format: functional
[22] = Ratio of TMC120 CC50 to compound CC50 for human MT4 cells; format: ADME, cell-based
MT4 = test: Ratio of MC1220 CC50 to compound CC50 for human MT4 cells; format: ADME, cell-based

Cc1c(Cl)nc(Nc2ccc(C#N)cc2)nc1C(C)c1c(F)cccc1F (stereo not drawn)
selectivity ratio [1]: > 5650
Ratio [2]: 2.6
Ratio [3]: 386
Ratio [4]: 17
Ratio [5]: 8.1
EC50 [6]: 2.3 nM
Ratio EC50 [7]: 3
EC50 [8]: 7.8 nM
CC50 [9]: > 13000 nM
EC50 [10]: 2.3 nM
EC50 [11]: 44 nM
EC50 [12]: 60 nM
Ratio EC50 [13]: 1
Ratio EC50 [14]: 22
Ratio EC50 [15]: 30
ID50 [16]: 150 nM
ID50 [17]: 71 nM
ID50 [18]: 3400 nM
ID50 [19]: 8.8 nM

Cc1c(N)nc(Nc2ccc(C#N)cc2)nc1C(C)c1c(F)cccc1F (stereo not drawn)
Ratio [2]: 10
Ratio [3]: 120
Ratio [4]: 20
Ratio [5]: 1.6
Ratio [20]: 23
Ratio EC50 [21]: >10
selectivity ratio [22]: > 10
Ratio (MT4): 2.5
EC50 [6]: 0.08 nM
Ratio EC50 [7]: 10
EC50 [8]: 0.82 nM
CC50 [9]: 40500 nM
EC50 [10]: 34.7 nM
EC50 [11]: 39.9 nM
EC50 [12]: 27.4 nM
ID50 [16]: 282 nM
ID50 [17]: 22 nM
ID50 [18]: 1680 nM
ID50 [19]: 14 nM

N#Cc1ccc(Nc2nc(N)cc(Cc3c(F)cccc3F)n2)cc1
selectivity ratio [1]: 149000
Ratio [2]: 280
Ratio [3]: 1570
Ratio [4]: 137
Ratio [5]: 15
Ratio EC50 [21]: >10
selectivity ratio [22]: > 10
Ratio (MT4): 2.5
EC50 [6]: 0.3 nM
CC50 [9]: 44600 nM
EC50 [10]: 14.2 nM
EC50 [11]: 71.4 nM
EC50 [12]: 108 nM
Ratio EC50 [13]: 47
Ratio EC50 [14]: 238
Ratio EC50 [15]: 361
ID50 [16]: 1510 nM
ID50 [17]: 169 nM
ID50 [18]: 17300 nM
ID50 [19]: 11 nM
